In brackets after ≈: the same amount, converted by molar mass. Entries after “also recorded” stand apart in the source; their conditions may differ. Read-outs that look alike come from different tables or passages of the source.
Tests used:
S. aureus [1] = assay: MIC, whole cell growth inhibition dose response; format: cell-based, Staphylococcus aureus; conditions: for MIC: Staphylococcus aureus, MRSA
[2] = SPR binding of peptides on immobilized liposomes; conditions: POPC lipid systems, 100 μM peptide
five bacterial pathogens = assay: Bacterial growth inhibition at single concentration, whole panel; format: cell-based; conditions: 32 μg/mL, in words
A. baumannii [3] = assay: Bacterial growth inhibition at single concentration; format: cell-based, Acinetobacter baumannii; conditions: 32 μg/mL (15–17 μM), OD600, 18 h
S. aureus [4] = assay: as above; format: cell-based, Staphylococcus aureus; conditions: 32 μg/mL (15–17 μM), OD600, 18 h; in words
Liposome leakage = conditions: 20 μM peptide, CF dequenching
Method in brief: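 Vesicles: 5 mg DOPC in chloroform, dried under N2, then freeze-dried 2 h to remove residual solvent. The lipid was redissolved in diethyl ether and hydrated in 10 mM HEPES, 100 mM KCl, pH 7.4, containing 50 mM carboxyfluorescein (quenching level). Peptide at 20 μM was mixed with vesicles for 3 min equilibration. Release was followed as the fluorescence dequenching rate.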

E. coli = assay: MIC, whole cell growth inhibition dose response; format: cell-based, Escherichia coli; conditions: n=2
K. pneumoniae = assay: MIC, whole cell growth inhibition dose response; format: cell-based, Klebsiella pneumoniae; conditions: n=2
A. baumannii [5] = assay: MIC, whole cell growth inhibition dose response; format: cell-based, Acinetobacter baumannii; conditions: polystyrene 96-well plate, n=2
[6] = non-binding surface 96-well plate

**Q.** Which MIC (S. aureus [1]; read-out: MIC S. aureus MRSA NBS plate) does the source give for `CN[C@H](CC(C)C)C(=O)N[C@H]1C(=O)N[C@@H](CC(N)=O)C(=O)N[C@H]2C(=O)N[C@H]3C(=O)N[C@H](C(=O)N[C@H](C(=O)O)c4cc(O)cc(O)c4-c4cc3ccc4O)[C@H](O)c3ccc(c(Cl)c3)Oc3cc2cc(c3O[C@@H]2O[C@H](CO)[C@@H](O)[C@H](O)[C@H]2O[C@H]2C[C@](C)(N)[C@H](O)[C@H](C)O2)Oc2ccc(cc2Cl)[C@H]1O` [Vancomycin] here?
**A.** Its MIC is 2 µg/mL (≈ 1.38 µM).

**Q.** And the MIC (S. aureus [1]; read-out: MIC S. aureus MRSA PS plate)?
**A.** The MIC was 2 µg/mL (≈ 1.38 µM).

**Q.** With Ac-(AzPro-Pro)8-NHCH2CH2OH [Peptide 2] as the compound, how does the SPR binding response [2] read?
**A.** Its SPR binding response is “showed some binding response”.

**Q.** What about the “antibacterial activity (growth inhibition) over the bacterial panel” value (five bacterial pathogens) of the same compound?
**A.** Its value is “considerable loss of activity”.

**Q.** For Boc-(Pro-AzPro)4-H [Peptide 22], which “antibacterial activity (growth inhibition) over the bacterial panel” value (five bacterial pathogens) is on record?
**A.** Its value is “little inhibition”.

**Q.** Which SPR binding response [2] does the source give for Boc-(Pro-AzPro)8-Cbz [Peptide 10] here?
**A.** The SPR binding response was “showed some binding response”.

**Q.** Which results are given for Boc-(Pro-AzPro)8-H.HCl [Peptide 17]?
**A.** A. baumannii growth inhibition (A. baumannii [3]): some activity; S. aureus growth inhibition (S. aureus [4]): some activity

**Q.** For Cbz-(AzPro-Pro)4-OH [Peptide 19], which “antibacterial activity (growth inhibition) over the bacterial panel” value (five bacterial pathogens) is on record?
**A.** The value was “little inhibition”.

**Q.** With Cbz-(AzPro-Pro)4-O^tBu [Peptide 18] as the compound, how does the “antibacterial activity (growth inhibition) over the bacterial panel” value (five bacterial pathogens) read?
**A.** The value was “little inhibition”.

**Q.** For “Cbz-(AzPro-Pro)8-(N-Methyl AzPro) [Peptide 13]”, which “antibacterial activity (growth inhibition) over the bacterial panel” value (five bacterial pathogens) is on record?
**A.** Its value is “highest activity”.

**Q.** What does the source list for Cbz-(AzPro-Pro)8-NHCH2CH2OH [Peptide 1]?
**A.** SPR binding response [2]: showed some binding response; DOPC liposome leakage (Liposome leakage): 13%; A. baumannii growth inhibition (A. baumannii [3]): 38%; antibacterial activity (growth inhibition) over the bacterial panel (five bacterial pathogens): highest activity

**Q.** Which “antibacterial activity (growth inhibition) over the bacterial panel” value (five bacterial pathogens) does the source give for Cbz-(AzPro-Pro)8-OH [Peptide 14] here?
**A.** The value was “considerable loss of activity; also recorded: largely abolishes all activity”.

**Q.** Which SPR binding response [2] does the source give for Cbz-(AzPro-Pro)8-O^tBu [Peptide 8] here?
**A.** Its SPR binding response is “showed some binding response”.

**Q.** What about the “antibacterial activity (growth inhibition) over the bacterial panel” value (five bacterial pathogens) of the same compound?
**A.** Its value is “highest activity”.

**Q.** For Cbz-(AzPro-Pro)16-O^tBu [Peptide 11], which “antibacterial activity (growth inhibition) over the bacterial panel” value (five bacterial pathogens) is on record?
**A.** The value was “considerable loss of activity; also recorded: drastic loss in activity”.

**Q.** Which “MIC E. coli FDA Control NBS plate” value (E. coli; [6]) does the source give for Colistin here?
**A.** The value was 0.016 µg/mL.

**Q.** And the “MIC E. coli FDA Control PS plate” value (E. coli; polystyrene 96-well plate)?
**A.** The value was 0.125 µg/mL.

**Q.** And the “MIC K. pneumoniae MDR NBS plate” value (K. pneumoniae; [6])?
**A.** The value was 0.06 µg/mL.

**Q.** What about the “MIC K. pneumoniae MDR PS plate” value (K. pneumoniae; polystyrene 96-well plate) of the same compound?
**A.** Its value is 0.25 µg/mL.

**Q.** And the “MIC A. baumannii Type PS plate” value (A. baumannii [5])?
**A.** The value was 1 µg/mL.

**Q.** What about the “MIC S. aureus MRSA NBS plate” value (S. aureus [1]; non-binding surface 96-well plate, n=2) of the same compound?
**A.** Its value is >32 µg/mL.

**Q.** And the “MIC S. aureus MRSA PS plate” value (S. aureus [1]; polystyrene 96-well plate, n=2)?
**A.** The value was >32 µg/mL.

**Q.** With “Formyl-(AzPro-Pro)6-NHCH2CH2OH [Peptide 6]” as the compound, how does the “antibacterial activity (growth inhibition) over the bacterial panel” value (five bacterial pathogens) read?
**A.** Its value is “largely abolishes all activity”.

**Q.** Which “antibacterial activity (growth inhibition) over the bacterial panel” value (five bacterial pathogens) does the source give for “Formyl-(AzPro-Pro)7-NHCH2CH2OH [Peptide 5]” here?
**A.** The value was “largely abolishes all activity”.

**Q.** With H-(AzPro-Pro)4-O^tBu [Peptide 20] as the compound, how does the “antibacterial activity (growth inhibition) over the bacterial panel” value (five bacterial pathogens) read?
**A.** Its value is “largely abolishes all activity”.

**Q.** With H-(AzPro-Pro)8-NHCH2CH2OH [Peptide 4] as the compound, how does the “antibacterial activity (growth inhibition) over the bacterial panel” value (five bacterial pathogens) read?
**A.** Its value is “considerable loss of activity”.

**Q.** For H-(Pro-AzPro)8-H [Peptide 9], which “antibacterial activity (growth inhibition) over the bacterial panel” value (five bacterial pathogens) is on record?
**A.** Its value is “highest activity”.

**Q.** Which “A. baumannii growth inhibition” value (A. baumannii [3]) does the source give for HCl. H-(Pro-AzPro)8-Cbz [Peptide 16] here?
**A.** The value was “some activity”.

**Q.** And the “S. aureus growth inhibition” value (S. aureus [4])?
**A.** The value was “some activity”.

**Q.** With HCl.H-(Pro-AzPro)4-Cbz [Peptide 23] as the compound, how does the “antibacterial activity (growth inhibition) over the bacterial panel” value (five bacterial pathogens) read?
**A.** Its value is “little inhibition”.

Source: paper PMC8366898 (European journal of medicinal chemistry, 2018)
